Results on one molecule are retold here after ChEMBL document CHEMBL4007456, “Heterocyclyl Tetracyclines. 1. 7-Trifluoromethyl-8-Pyrrolidinyltetracyclines: Potent, Broad Spectrum Antibacterial Agents with Enhanced Activity against Pseudomonas aeruginosa” (2017).

Structures are written as SMILES. Values after ≈ are worked out from the molar mass of the structure shown. A value given as a limit tells only on which side of the number the result lay.

For the first test, the system named is Acinetobacter baumannii. As to the kind of experiment: Antibacterial activity against gram-negative Acinetobacter baumannii AB250 by CLSI method. The format is functional. In short, it runs like this: (§1)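 Broth microdilution MIC per CLSI in cation-adjusted Mueller Hinton broth, prepared fresh and held at 4 °C. Defibrinated horse blood added where appropriate. Compounds serially diluted in sterile deionized water. Strains from ATCC unless otherwise noted. Runs accepted when comparator antibiotics fell within QC ranges for ATCC quality control strains.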
In the case of `CCN1CCC[C@H]1c1cc(O)c2c(c1C(F)(F)F)C[C@H]1C[C@H]3[C@H](N(C)C)C(O)=C(C(N)=O)C(=O)[C@@]3(O)C(O)=C1C2=O`, inhibition of growth (MIC) required 1 µg/mL (≈ 1.73 µM).

A further test relates to Stenotrophomonas maltophilia. As to the kind of experiment: Antibacterial activity against gram-negative Stenotrophomonas maltophilia SM256 by CLSI method. The format is functional. In short, it runs like this:
as §1
Take `CCN1CCC[C@H]1c1cc(O)c2c(c1C(F)(F)F)C[C@H]1C[C@H]3[C@H](N(C)C)C(O)=C(C(N)=O)C(=O)[C@@]3(O)C(O)=C1C2=O`: 1 µg/mL (≈ 1.73 µM) was the least that counted as inhibitory (MIC).

A further test concerns Burkholderia cenocepacia. As to the kind of experiment: Antibacterial activity against gram-negative Burkholderia cenocepacia BC240 by CLSI method. The format is functional. In short, it runs like this: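 Defibrinated horse blood added where appropriate. Compounds serially diluted in sterile deionized water. Strains from ATCC unless otherwise noted. Runs accepted when comparator antibiotics fell within QC ranges for ATCC quality control strains.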
As for `CCN1CCC[C@H]1c1cc(O)c2c(c1C(F)(F)F)C[C@H]1C[C@H]3[C@H](N(C)C)C(O)=C(C(N)=O)C(=O)[C@@]3(O)C(O)=C1C2=O`, the MIC amounted to 8 µg/mL (≈ 13.8 µM).

In another test the test system is Enterococcus faecalis. As to the kind of experiment: Antibacterial activity against gram-positive Enterococcus faecalis EFs327 harboring tet(M) by CLSI method. The format is functional. In short, it runs like this:
(§2)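 CLSI broth microdilution MIC in fresh cation-adjusted Mueller Hinton broth, supplemented with defibrinated horse blood where appropriate. Compounds serially diluted in sterile deionized water. Runs accepted when comparator antibiotics against ATCC quality-control strains fell within recommended ranges.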
Regarding `CCN1CCC[C@H]1c1cc(O)c2c(c1C(F)(F)F)C[C@H]1C[C@H]3[C@H](N(C)C)C(O)=C(C(N)=O)C(=O)[C@@]3(O)C(O)=C1C2=O`, the MIC came to 0.5 µg/mL (≈ 0.863 µM).

For another test, the system named is Enterococcus faecium. As to the kind of experiment: Antibacterial activity against gram-positive Enterococcus faecium EFm404 harboring tet(M) by CLSI method. The format is functional. In short, it runs like this: as §2
The molecule `CCN1CCC[C@H]1c1cc(O)c2c(c1C(F)(F)F)C[C@H]1C[C@H]3[C@H](N(C)C)C(O)=C(C(N)=O)C(=O)[C@@]3(O)C(O)=C1C2=O` returned an MIC of 0.125 µg/mL (≈ 0.216 µM).

The test system of the next test is Klebsiella pneumoniae. As to the kind of experiment: Antibacterial activity against gram-negative Klebsiella pneumoniae KP457 harboring blacTX-M-15 extended spectrum beta-lactamase gene by CLSI method. Type of test: functional. In short, it runs like this:
as §2
On to `CCN1CCC[C@H]1c1cc(O)c2c(c1C(F)(F)F)C[C@H]1C[C@H]3[C@H](N(C)C)C(O)=C(C(N)=O)C(=O)[C@@]3(O)C(O)=C1C2=O`, for which the MIC was 4 µg/mL (≈ 6.9 µM).

A further test concerns Proteus mirabilis. As to the kind of experiment: Antibacterial activity against gram-negative Proteus mirabilis PM385 by CLSI method. The format is functional. In short, it runs like this:
as §1
The molecule `CCN1CCC[C@H]1c1cc(O)c2c(c1C(F)(F)F)C[C@H]1C[C@H]3[C@H](N(C)C)C(O)=C(C(N)=O)C(=O)[C@@]3(O)C(O)=C1C2=O` returned an MIC of 4 µg/mL (≈ 6.9 µM).

The test system of a further test is Pseudomonas aeruginosa. As to the kind of experiment: Antibacterial activity against gram-negative Pseudomonas aeruginosa PA555 by CLSI method. Type of test: functional. In short, it runs like this:
as §1
Molecule `CCN1CCC[C@H]1c1cc(O)c2c(c1C(F)(F)F)C[C@H]1C[C@H]3[C@H](N(C)C)C(O)=C(C(N)=O)C(=O)[C@@]3(O)C(O)=C1C2=O` gave an MIC of 32 µg/mL (≈ 55.2 µM).

The subject of another test is Enterobacter cloacae. As to the kind of experiment: Antibacterial activity against gram-negative Enterobacter cloacae EC1603 harboring tet(A) by CLSI method. Type of test: functional. In short, it runs like this: as §2
Turning to `CCN1CCC[C@H]1c1cc(O)c2c(c1C(F)(F)F)C[C@H]1C[C@H]3[C@H](N(C)C)C(O)=C(C(N)=O)C(=O)[C@@]3(O)C(O)=C1C2=O`, the MIC amounted to 4 µg/mL (≈ 6.9 µM).

The next test has as its system Staphylococcus aureus. As to the kind of experiment: Antibacterial activity against gram-positive Staphylococcus aureus SA101 by CLSI method. The format is functional. In short, it runs like this:
as §1
Take `CCN1CCC[C@H]1c1cc(O)c2c(c1C(F)(F)F)C[C@H]1C[C@H]3[C@H](N(C)C)C(O)=C(C(N)=O)C(=O)[C@@]3(O)C(O)=C1C2=O`: the MIC came to 0.0312 µg/mL (≈ 0.0538 µM).

The next test deals with Staphylococcus aureus. As to the kind of experiment: Antibacterial activity against gram-positive Staphylococcus aureus SA161 harboring tet(M) by CLSI method. Type of test: functional. In short, it runs like this:
as §2
Regarding `CCN1CCC[C@H]1c1cc(O)c2c(c1C(F)(F)F)C[C@H]1C[C@H]3[C@H](N(C)C)C(O)=C(C(N)=O)C(=O)[C@@]3(O)C(O)=C1C2=O`, the minimal inhibitory concentration (MIC) is 1 µg/mL (≈ 1.73 µM).

A further test concerns Staphylococcus aureus. As to the kind of experiment: Antibacterial activity against gram-positive Staphylococcus aureus SA158 harboring tet(K) by CLSI method. Type of test: functional. In short, it runs like this:
as §2
Consider `CCN1CCC[C@H]1c1cc(O)c2c(c1C(F)(F)F)C[C@H]1C[C@H]3[C@H](N(C)C)C(O)=C(C(N)=O)C(=O)[C@@]3(O)C(O)=C1C2=O`, for which the MIC is ≤ 0.0156 µg/mL.

For another test, the system named is Streptococcus pneumoniae. As to the kind of experiment: Antibacterial activity against gram-positive Streptococcus pneumoniae SP160 harboring tet(M) by CLSI method. The format is functional. In short, it runs like this: as §2
For `CCN1CCC[C@H]1c1cc(O)c2c(c1C(F)(F)F)C[C@H]1C[C@H]3[C@H](N(C)C)C(O)=C(C(N)=O)C(=O)[C@@]3(O)C(O)=C1C2=O`, the MIC is ≤ 0.0156 µg/mL.

The next test deals with Escherichia coli. As to the kind of experiment: Antibacterial activity against gram-negative Escherichia coli EC107 by CLSI method. Type of test: functional. In short, it runs like this: as §1
Regarding `CCN1CCC[C@H]1c1cc(O)c2c(c1C(F)(F)F)C[C@H]1C[C@H]3[C@H](N(C)C)C(O)=C(C(N)=O)C(=O)[C@@]3(O)C(O)=C1C2=O`, the MIC is ≤ 0.0156 µg/mL.

A further test has as its system Escherichia coli. As to the kind of experiment: Antibacterial activity against gram-negative Escherichia coli EC155 harboring tet(A) by CLSI method. Type of test: functional. In short, it runs like this: as §2
In the case of `CCN1CCC[C@H]1c1cc(O)c2c(c1C(F)(F)F)C[C@H]1C[C@H]3[C@H](N(C)C)C(O)=C(C(N)=O)C(=O)[C@@]3(O)C(O)=C1C2=O`, the MIC turned out to be 0.5 µg/mL (≈ 0.863 µM).

What is called MIC is the smallest concentration in the dilution series that meets the test's criterion for growth inhibition. Read a high MIC as weaker potency.
